# Source: PubChem
# TDP2 inh: blocks human TDP2 phosphodiesterase activity; actives 0.34% (n = 370,000); inhibition, % at 12.8 µM; recombinant TDP2, T5PNP hydrolysis, p-nitrophenol absorbance 415 nm;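 active = inhibition above the mean of all tested compounds plus 3 SD, set per campaign, cut at about 25% in these data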;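 note: 0% = DMSO with enzyme and 100% = buffer with substrate but no TDP2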
# Target sequence (O95551 whole entry, looked up): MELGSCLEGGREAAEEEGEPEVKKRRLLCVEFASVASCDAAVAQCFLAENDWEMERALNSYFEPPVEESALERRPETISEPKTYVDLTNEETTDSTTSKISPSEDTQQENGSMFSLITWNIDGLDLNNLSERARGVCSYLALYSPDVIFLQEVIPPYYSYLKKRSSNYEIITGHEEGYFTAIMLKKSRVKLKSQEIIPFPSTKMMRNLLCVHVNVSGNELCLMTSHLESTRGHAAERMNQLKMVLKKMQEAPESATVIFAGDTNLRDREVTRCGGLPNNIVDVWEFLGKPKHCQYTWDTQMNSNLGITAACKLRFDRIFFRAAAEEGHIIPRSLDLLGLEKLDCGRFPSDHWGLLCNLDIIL
#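 System: recombinant human TDP2 / Amount: 120 nM TDP2 per well / Also added: 5 mM T5PNP chromogenic substrate / Doses: 12.8 µM single point, 1% DMSO / Incubation: 2 h at 37 °C / Detection: p-Nitrophenol epi absorbance / Evaluation: % inhibition relative to enzyme-containing and enzyme-free wells / Repeats: singlicate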
# NSD2 inh: NSD2 (human) methyltransferase inhibition. O96028. NSD2 peptide methylation, AlphaScreen, 120 min. inhibition, % at 12.5 µM. actives 0.54% (n = 310,000); in the data active = inhibition above about 50%
# LEDGF integ inh: blocks HIV-1 LEDGF/p75-dependent DNA integration; TR-FRET IN-LEDGF/p75 DNA integration, Eu/Cy5; inhibition, % at 3.7 µM; actives 0.64% (n = 370,000); AID 743269;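 active = inhibition above the screen-wide mean plus 3 SD, cut at about 13% in these data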;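 note: signal is the Cy5 over europium emission ratio at 671 and 618 nm; 0% = plate median of compound wells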
# UCH37 DUB inh: blocks the human deubiquitinase UCH37; Q9Y5K5; AID 588478; actives 0.33% (n = 330,000); inhibition, % (no concentration beside the values); purified proteasome/UCH37, Ub-AMC cleavage fluorescence;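 active = mean inhibition over replicate wells above about 20%, limit read from the data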;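 note: 0% = compound-free wells with enzyme and 100% = wells lacking proteasome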
# Target sequence (Q9Y5K5 whole entry, looked up): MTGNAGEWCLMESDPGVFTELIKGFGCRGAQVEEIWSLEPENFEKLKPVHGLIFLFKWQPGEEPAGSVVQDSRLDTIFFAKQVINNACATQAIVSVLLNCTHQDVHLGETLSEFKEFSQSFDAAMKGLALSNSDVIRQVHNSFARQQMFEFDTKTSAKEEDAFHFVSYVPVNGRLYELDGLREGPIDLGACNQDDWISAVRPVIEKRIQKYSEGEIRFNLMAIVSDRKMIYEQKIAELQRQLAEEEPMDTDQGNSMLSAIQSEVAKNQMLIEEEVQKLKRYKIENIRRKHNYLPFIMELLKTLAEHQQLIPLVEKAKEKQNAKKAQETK
#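 Material: human UCH37 enzyme supplied as purified proteasome complex / Amount: 0.15 nM proteasome as dispensed / Buffer or medium: pH 7.4 Tris-HCl (50 mM) with ovalbumin, ATP-MgCl2, DTT / Times: preincubation 30 min, reaction 25 min, room temperature / Technique: AMC fluorescence from Ub-AMC cleavage, excitation 355 nm, emission 460 nm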
# CASP6 VEID inh: inhibitors of human caspase-6; inhibition, % at 12.5 µM; actives 0.53% (n = 350,000); AID 686996; purified caspase-6, Z-VEID-R110 cleavage fluorescence;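 active = mean inhibition across replicates at least about 35%, with every replicate also reaching that limit, limit read from the data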;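 note: 0% = median of neutral control wells and 100% = no fluorescence left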
# TDP2 inh conf: human TDP2 inhibition, confirmation. inhibition, % at 12.8 µM. recombinant human TDP2, absorbance read-out. shares compounds with TDP2 inh. actives 22% (n = 1,100); in the data active = inhibition above about 25%;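 note: 0% = vehicle with enzyme and 100% = no enzyme buffer only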
# IN multimer up: HIV-1 integrase multimerization activation, counter-screen | shares compounds with LEDGF integ inh | TR-FRET HIV-1 integrase multimerization, biochemical | activation, % at 7.7 µM | actives 17% (n = 2,000) | AID 1053131; in the data active = activation above about 8.9%
# TR-FRET interf: counter-screen for LEDGF/p75 integration inhibitors: TR-FRET optical interference. AID 1053135. inhibition, % at 7.7 µM. TR-FRET optical interference counterscreen, HIV-1 IN multimerization. 2,000 tested, under 10 active. shares compounds with LEDGF integ inh;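 active = inhibition above the mean over all tested compounds plus 3 SD, which no compound reached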;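 note: 0% = integrase with antibodies and DMSO and 100% = antibodies without integrase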
# LEDGF integ conf: LEDGF/p75-dependent HIV-1 integration inhibition, confirmation; shares compounds with LEDGF integ inh; TR-FRET LEDGF/p75-dependent HIV-1 integration, biochemical; inhibition, % at 3.7 µM; actives 36% (n = 2,000); in the data active = inhibition above about 14%
# Active calls of the source: *; / = not tested or not shown. Rows were chosen to be rich in hits. Some 1.3% of all compounds tested hit in one or more screens of this group.
SMILES,TDP2 inh,NSD2 inh,LEDGF integ inh,UCH37 DUB inh,CASP6 VEID inh,TDP2 inh conf,IN multimer up,TR-FRET interf,LEDGF integ conf
COc1cc(-c2[nH]nc3c2C(c2ccco2)C(C#N)=C(N)O3)cc(OC)c1OC (configuration not stated),42.5*,1.4,15.9*,0.1,5.2,8.8,1.8,-9.0,7.6
COC(=O)CCC(=O)OC1(C)C(=O)C=C2C=C(C3CC3)N(CCCCO)C=C2C1=O (configuration not stated),30.5*,/,8.2,5.2,37.4*,13.3,/,/,/
Cc1cc(=O)n(C2CCS(=O)(=O)C2)[nH]1 (configuration not stated),70.4*,6.7,22.1*,-0.1,4.5,26.2*,-2.4,8.7,-0.3
COc1ccc2c(c1[N+](=O)[O-])CCCC2=NOC(=O)c1cccc2ccccc12,/,/,/,4.1,/,/,/,/,/
CCN(CC)c1ccc(C=Nc2ccc(C)cc2)c(O)c1,-10.6,1.1,-0.3,1.6,/,/,/,/,/
Oc1ccccc1C=NNc1ccccc1,/,/,/,2.7,/,/,/,/,/
Oc1ccc(Cl)cc1CNc1cccc2cccnc12,31.6*,2.9,36.7*,7.9,83.9*,5.4,-0.2,0.5,5.3
CCn1c(SCC(=O)NN=C(C)c2ccncc2)nnc1-c1ccc(C)cc1,/,/,/,4.0,/,/,/,/,/
CCC(C)N1CCN(S(=O)(=O)c2ccc3ccccc3c2)CC1 (configuration not stated),32.2*,0.6,1.4,-0.4,0.7,6.4,/,/,/
O=C(O)c1cc(-c2ccc(/C=C3\NC(=O)N(c4ccccc4)C3=O)o2)ccc1Cl,2.9,/,4.9,-9.6,24.5,/,/,/,/
CCOC(=O)C1(C)C=C(Nc2ccc(O)cc2)C(=O)N1c1ccc(O)cc1 (configuration not stated),27.9*,3.8,14.3*,3.6,26.5,17.4,7.6,-38.5,-6.2
CC(=NNC(=O)CC1(C)OCCO1)c1cccs1,/,/,/,4.9,/,/,/,/,/
COc1cc(NCCCC(C)N)c2ncccc2c1 (configuration not stated),64.2*,140.7*,30.3*,-1.4,/,26.9*,5.5,-19.4,62.7*
O=C(O)c1cc(O)c2c(c1)[C@H]([C@H]1c3cc(C(=O)O)cc(O)c3C(=O)c3c(O[C@@H]4O[C@H](CO)[C@@H](O)[C@H](O)[C@H]4O)cccc31)c1cccc(OC3O[C@H](CO)[C@@H](O)[C@H](O)[C@H]3O)c1C2=O (some centres not stated),45.9*,/,81.6*,8.0,82.8*,51.1*,73.7*,-261.3,80.1*
Oc1ccc(Br)cc1CNc1cccc2cccnc12,29.5*,12.5,13.9*,/,3.2,14.9,2.3,-8.4,6.7
O=C1CC(Nc2ccccc2)C(=O)N1c1ccc(N2CCOCC2)cc1 (configuration not stated),-0.6,-3.7,-1.1,1.4,/,/,/,/,/
COc1ccccc1/C=C/C=Nn1c(-c2ccc(Cl)cc2)n[nH]c1=S,/,/,/,4.7,/,/,/,/,/
N#C[C@@H]1[C@H](c2ccc(C3=CCCCC3)cc2)[C@H](CO)N1S(=O)(=O)c1ccccc1,/,/,/,/,-1.2,/,/,/,/
Cn1c(SCc2ccccc2)nccc1=O,-6.0,-7.7,-3.8,5.0,-3.6,/,/,/,/
C(=N\Nc1nncn1/N=C/c1ccco1)/c1ccco1,55.1*,-26.7,37.1*,/,-0.8,0.5,1.0,-5.2,1.8
Fc1ccc(Nc2cncc(-c3ccsc3)c2)cc1Cl,80.7*,-3.7,38.3*,/,21.9,51.7*,-0.1,0.1,15.8*
O=C(COC(=O)CCc1nc2ccccc2c(=O)[nH]1)Nc1c(Cl)cccc1C(F)(F)F,57.4*,0.8,-6.2,-1.7,-2.1,5.8,/,/,/
CC(=O)NC1C(=O)N(CCN2CCOCC2)c2ccc(Br)cc21 (configuration not stated),44.1*,-1.6,15.9*,/,34.5,36.2*,0.4,-1.5,37.5*
COc1cc(C=NNC(=O)C2C(=O)NCC2c2ccccc2)cc(OC)c1O (configuration not stated),/,/,/,-10.4,/,/,/,/,/
ON=Cc1cn(-c2ccc(Cl)cc2)nn1,/,/,/,2.1,/,/,/,/,/
SMILES,TDP2 inh,NSD2 inh,LEDGF integ inh,UCH37 DUB inh,CASP6 VEID inh,TDP2 inh conf,IN multimer up,TR-FRET interf,LEDGF integ conf
O=c1c2c(n3nnnc3n1-c1ccccc1)-c1ccccc1CC21CCCC1,-8.6,-1.3,-4.4,0.8,/,/,/,/,/
CCOc1ccc(C=NNC(=O)Nc2ccccc2)cc1,/,/,/,1.1,/,/,/,/,/
Cc1cccc(CN(CC(=O)NN=Cc2ccco2)S(=O)(=O)c2ccc(Cl)cc2)c1,/,/,/,-1.8,/,/,/,/,/
Cc1nnc(N/N=C/c2c(Cl)cccc2Cl)n1N,52.2*,15.2,35.3*,/,4.3,-5.2,-0.3,1.7,-9.5
CC1(N2CCCCC2)C(=O)c2ccccc2C1=O,61.6*,3.0,0.8,0.8,-2.2,1.8,/,/,/
CCCCCCN1C(=O)C(O)=C(C(C)=O)C1c1ccc(Cl)cc1 (configuration not stated),-1.2,2.6,-5.1,2.5,/,/,/,/,/
O=C(Oc1cccc(-n2cnnn2)c1)c1ccccc1,4.9,-1.0,3.0,1.2,1.8,/,/,/,/
COc1ccc(CNC(=O)CCCSc2ccccc2)cc1,12.7,2.5,-1.0,6.2,2.3,/,/,/,/
O=C(Nc1ccncc1)Nc1cccc(Cl)c1,0.9,-1.5,0.7,-0.7,3.1,/,/,/,/
NC(=Nc1ccc(N)cc1)C(N)=Nc1ccc(N)cc1,50.8*,4.2,39.3*,/,-1.2,-9.2,1.2,-4.0,-5.5
COc1cc(C=c2c3ccccc3n3c2cc(-c2ccccc2)[n+]3C)cc(OC)c1OC,39.4*,/,29.0*,/,96.3*,43.5*,2.9,-10.4,48.2*
CCOC(=O)N1Cc2cc3ccccc3nc2C1,-0.5,-1.3,6.2,/,4.5,/,/,/,/
O=C(C=Cc1cccc(O)c1)c1ccccc1O,-2.6,-0.7,-7.1,6.8,6.8,/,/,/,/
COc1cc(C=NNC(=O)c2ccoc2C)cc(OC)c1O,/,/,/,2.7,/,/,/,/,/
COc1cccc(C=NNC(=O)CSc2nnc(C)n2-c2ccccc2)c1OC,/,/,/,2.1,/,/,/,/,/
O=C(NN=Cc1cccnc1)c1cccc(NC(=O)c2cccc(Br)c2)c1,/,/,/,4.1,/,/,/,/,/
Cc1no[n+]([O-])c1COc1cccc(/C=N/Nc2nncn2N)c1,60.5*,/,58.2*,/,5.9,10.0,1.4,-5.1,-2.6
Oc1ccc(C=NNc2ccnc3cc(Cl)ccc23)cc1O,/,/,/,-14.4,/,/,/,/,/
COc1ccc(OC)c(/C=N/Nc2nncn2/N=C/c2cc(OC)ccc2OC)c1,66.9*,-0.9,38.8*,/,/,6.8,0.9,-4.5,2.0
